# High-throughput results: PubChem BioAssay, The Scripps Research Institute Molecular Screening Center
# Sampled rows, rich in hits. Any-hit rate of the full collection: about 3.9%.
# HTR2A ag – activates the mouse 5-HT2A serotonin receptor | CHO-K1 mHTR2A beta-arrestin complementation, luminescence; percent of 30 µM serotonin response | activation, % at 7.6 µM | 0.66% of 360,000 active | AID 624169;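 active means activation above a run cutoff, the mean activation of all tested compounds plus 3 SD, cut at about 14% in these data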
# Target sequence (P35363 whole entry, looked up): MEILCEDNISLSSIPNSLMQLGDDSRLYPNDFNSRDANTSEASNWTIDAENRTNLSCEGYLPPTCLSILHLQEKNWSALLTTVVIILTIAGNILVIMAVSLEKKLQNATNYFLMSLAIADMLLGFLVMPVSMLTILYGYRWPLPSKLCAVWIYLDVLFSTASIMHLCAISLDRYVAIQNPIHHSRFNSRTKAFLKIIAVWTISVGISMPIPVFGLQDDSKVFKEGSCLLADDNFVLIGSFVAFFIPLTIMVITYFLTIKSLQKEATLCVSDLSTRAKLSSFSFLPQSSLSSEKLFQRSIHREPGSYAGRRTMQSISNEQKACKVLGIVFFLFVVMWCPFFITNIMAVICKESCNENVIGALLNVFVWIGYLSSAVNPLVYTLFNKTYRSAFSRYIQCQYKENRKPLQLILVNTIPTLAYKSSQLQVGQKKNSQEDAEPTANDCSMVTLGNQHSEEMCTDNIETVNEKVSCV
# CHRM1 antagonist – antagonists of human M1 muscarinic receptor; 1.3% of 360,000 active; CHO-K1 hM1, Fluo-8 calcium fluorescence, ACh EC80 antagonist; inhibition, % at 3 µM; AID 588852; P11229;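 active means percent inhibition above its own plate's cutoff, namely the mean of that plate's compound wells plus 3 SD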;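 further: peak over basal fluorescence ratio during 140 s after agonist addition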
# CHRM1 agonist – activates human CHRM1 receptor. P11229. CHO-K1 hM1, Fluo-8 calcium fluorescence, agonist mode; 0% DMSO, 100% acetylcholine EC100. 0.33% of 360,000 active. activation, % at 3 µM. AID 588814;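 active means activation above the run's mean compound activation plus 3 SD, cut at about 16% in these data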;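 further: peak over basal fluorescence ratio within a 140 s kinetic read after compound addition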
# TAAR1 antag – antagonists of human TAAR1; CHO RD-HGA16 TAAR1, Fluo-8 calcium fluorescence, antagonist; AID 624466; 1.5% of 360,000 active; Q96RJ0; inhibition, % at 3 µM;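 active means inhibition above a per-plate cutoff, the mean inhibition of test compounds on that plate plus 3 SD, cut at about 49% in these data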
#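 Material: CHO RD-HGA16 cells bearing hTAAR1; compound dosing: one-point dosing, 3 µM nominal final; schedule: dye loading 75 min at 37 °C, then 30 min room temperature; measured by: calcium fluorescence with Fluo-8; control set: vehicle and agonist controls; replication: n of 1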
# TAAR1 ag – agonists of human TAAR1 | Q96RJ0 | CHO RD-HGA16 TAAR1, Fluo-8 calcium fluorescence; vehicle wells 0%, saturating PEA agonist 100% | activation, % at 3 µM | 0.99% of 360,000 active | AID 624467;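 active means activation above the mean activation of all test compounds in the run plus 3 SD, cut at about 38% in these data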
#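 Benchmarks: low control DMSO, high control PEA (EC100); System: CHO RD-HGA16 cells carrying human TAAR1 plus Gα16; Detection: Fluo-8 fluorescence, 5 s baseline then 140 s kinetic read; Schedule: 17-24 h plating, Fluo-8 75 min 37 °C, 30 min RT; Read-out basis: % activation from peak over basal fluorescence ratio, DMSO-to-PEA scaled.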
# M1 PAM – human CHRM1 positive allosteric modulation; 0.088% of 360,000 active; activation, % at 3 µM; P11229; CHO-K1 hM1, Fluo-8 calcium fluorescence, ACh EC20; 0% = ACh EC20, 100% = maximal ACh; in the data active means activation above about 19%, passing the limit was not always enough
# TAAR1 nonsel count – nonselective antagonist in TAAR1 antagonist counter-screen | counterscreen cell line, calcium fluorescence, antagonist mode | shares compounds with TAAR1 antag | inhibition, % at 3 µM | AID 651780 | 77% of 2,400 active; in the data active means inhibition above about 22%;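 further: CHO-Ga16 host cells stimulated with ATP at an EC80 level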
# TAAR1 ant conf – human TAAR1 antagonism, confirmed; 40% of 2,400 active; TAAR1-expressing cells, fluorescence antagonist read-out; AID 651785; shares compounds with TAAR1 antag; inhibition, % at 3 µM; in the data active means inhibition above about 49%;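 further: CHO-Ga16 host cells challenged with agonist PEA near its EC80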
# Ga16 ag counter – nonselective Ga16 agonism, counter-screen | shares compounds with TAAR1 antag | Ga16-expressing cells, calcium fluorescence, agonist counterscreen | activation, % at 3 µM | 18% of 2,400 active | AID 651953; in the data active means activation above about 12%
# TAAR1 ag counter – activates human TAAR1 in antagonist counter-screen; 2% of 2,400 active; activation, % at 3 µM; shares compounds with TAAR1 antag; hTAAR1 cell line, fluorescence activation, agonist mode; in the data active means activation above about 37%;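 further: CHO cells stably expressing TAAR1 with calcium dye readout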
# A number is an active result; - = inactive; . = not tested or not shown.
SMILES,HTR2A ag,CHRM1 antagonist,CHRM1 agonist,TAAR1 antag,TAAR1 ag,M1 PAM,TAAR1 nonsel count,TAAR1 ant conf,Ga16 ag counter,TAAR1 ag counter
COc1ccc(C2=NOC(Cn3nc(-c4ccccc4)cc3C(=O)NCc3ccccc3OC)C2)cc1 (configuration not stated),-,-,-,-,-,-,.,.,.,.
O=C(c1ccccc1)c1ccc(C(=O)N2CCOCC2)cc1,-,-,-,-,-,-,.,.,.,.
O=S(=O)(NC1CCCCC1)c1ccc(Cl)nc1,-,-,-,-,-,-,.,.,.,.
Cc1ccc(SCC(=O)Nc2ccc(N3CCN(c4ccccc4)CC3)c(F)c2)cc1,-,-,-,-,-,-,.,.,.,.
C=CC[C@@H](CC(=O)N[C@@H](CO)Cc1ccccc1)C(=O)N[C@@H](COC(=O)[C@@H](CC=C)CC(=O)OC(C)(C)C)Cc1c[nH]c2ccccc12,-,-,-,-,-,-,.,.,.,.
CC(C)/C(=N\NS(=O)(=O)c1ccc(Br)cc1)c1cccs1,-,-,-,-,-,-,.,.,.,.
COc1cccc(OC)c1C(=O)Nc1cc(C)nn1-c1nc2ccccc2[nH]1,-,-,-,69,-,-,28,49,-,-
CN(C)C(CN=C1NS(=O)(=O)c2ccccc21)c1ccco1 (configuration not stated),-,-,-,-,-,-,.,.,.,.
CCN(CC)c1ccc(NC(=O)/C=C/c2cc(Br)ccc2OC)cc1,-,-,-,74.2,-,-,-,-,-,-
CCOc1ccc(C(=O)N[C@H](C(=O)Nc2ccccc2OC)C(C)C)cc1,-,-,-,-,-,-,.,.,.,.
COc1ccccc1C(=O)NC(=O)CSc1nncn1C(C)C,-,-,-,-,-,-,.,.,.,.
COC(=O)C1=C(C)N(C)C(=NCc2cccc(C(F)(F)F)c2)NC1c1ccc(C(F)(F)F)cc1 (configuration not stated),.,.,.,50.9,-,.,32.5,-,12.8,-
CCOC(=O)C1=C(COC(=O)/C=C/c2cccc([N+](=O)[O-])c2)NC(=O)NC1C (configuration not stated),-,-,-,58.4,-,-,-,56.3,14.7,-
COc1ccc(Cl)cc1C(=O)OCC(=O)Nc1sccc1C(N)=O,-,-,-,56.7,-,-,25.8,49.6,-,-
COC(=O)c1cccc(CN2C(=O)C(C)Sc3ccc(C(C)=O)cc32)c1 (configuration not stated),-,-,-,-,-,-,.,.,.,.
O=C(NCC(c1ccco1)N1CCc2ccccc2C1)c1c(F)cccc1F (configuration not stated),-,-,-,-,-,-,.,.,.,.
O=C(c1cc(-c2ccncc2)nc2ccccc12)N1CCN(c2ccccc2O)CC1,-,-,-,60,-,-,29,-,-,-
COc1ccc(-c2c(C(=O)c3ccccc3)[nH]c(N)c2C(N)=O)cc1OC,-,.,.,-,-,.,.,.,.,.
Cc1ccc(N(Cc2cc3ccc(C)cc3[nH]c2=O)C(=O)c2ccco2)c(C)c1,-,-,-,103.6,-,-,-,-,-,-
COc1nc(N/N=C/c2ccc(-c3ccccc3[N+](=O)[O-])o2)nc(N2CCOCC2)n1,-,-,-,64,-,-,-,-,12,-
CN(C)CCCC1(O)c2ccccc2CCc2ccccc21,-,-,-,-,-,-,.,.,.,.
NC(=O)C1CCCN(Cc2ccc3ccccc3c2)C1 (configuration not stated),-,-,-,-,-,-,.,.,.,.
Cc1cc(C)c2sc(N(CCCN(C)C)C(=O)c3ccc(S(=O)(=O)N4CCc5ccccc5C4)cc3)nc2c1,-,-,-,.,.,-,.,.,.,.
CC(=O)c1c(C)[nH]c(C(=O)CN2C(=O)NC(CCc3ccccc3)C2=O)c1C (configuration not stated),-,-,-,-,-,-,.,.,.,.
O=C(O)c1ccc(N/N=C/c2ccc(-c3ccccc3)cc2)cc1,-,-,-,-,-,-,.,.,.,.
SMILES,HTR2A ag,CHRM1 antagonist,CHRM1 agonist,TAAR1 antag,TAAR1 ag,M1 PAM,TAAR1 nonsel count,TAAR1 ant conf,Ga16 ag counter,TAAR1 ag counter
Cc1cc(-c2nnc(CCC(=O)N(C)C(C)c3cccs3)o2)no1 (configuration not stated),-,-,-,-,-,-,.,.,.,.
COc1cc(C2c3cc4c(cc3OC(Nc3ccc(C(=O)O)cc3)C2C)OCO4)cc(OC)c1OC (configuration not stated),-,-,-,-,-,-,.,.,.,.
COc1ccccc1N1CCN(C(=O)CCCn2c(=S)[nH]c3ccccc3c2=O)CC1,-,-,-,65.0,-,-,-,-,-,-
N#Cc1c(NCCCO)nc(-c2ccccc2)c2c1CCCC2,-,-,-,-,-,-,.,.,.,.
CC(=O)n1cc([C@@H]2C=C(C(=O)N3CCN(Cc4ccccc4)CC3)O[C@H](OCc3ccc(CO)cc3)C2)c2ccccc21,-,-,-,52,-,-,-,-,-,-
COc1ccc(-n2nc(C(=O)NCc3ccco3)c3ccccc3c2=O)cc1,-,-,-,-,-,-,.,.,.,.
Cc1cc2c(=Cc3ccc(N(C)C)cc3)c3ccccc3n2[n+]1C,-,-,-,-,-,-,.,.,.,.
CC(C)Cn1c(N)cc(=O)n(C)c1=O,-,-,-,-,-,-,.,.,.,.
O=C(O)c1ccc(COc2ccccc2C=C2C(=O)c3ccccc3C2=O)cc1,-,-,-,75,-,-,37,54,-,-
COc1ccc(-n2nc(C(=O)NCC(=O)Nc3cc(OC)c(OC)c(OC)c3)c3ccccc3c2=O)cc1,-,27.4,-,57.8,-,-,28.0,51.0,-,-
NC(=O)C1CCN(C(=O)c2cc(-c3ccc(Cl)cc3)nc3ccccc23)CC1,-,-,-,54,-,-,23,-,-,-
COc1ccc(NC(=O)c2cc(-c3ccccn3)nc3ccccc23)cc1S(=O)(=O)N(C)C,-,34,-,69,-,-,25,-,-,-
CC(=O)c1ccc(NC(=O)c2ccc(NC(=O)CCS(=O)(=O)c3cccs3)cc2)cc1,-,-,-,86.5,-,-,39.8,64.2,14.7,-
O=S(=O)(Nc1ccc(-c2csc(-c3ccccc3)n2)cc1)c1ccc(F)cc1,-,-,-,-,-,-,.,.,.,.
COC(=O)C1=C(C)N(Cc2ccc(F)cc2)C(=S)NC1c1cccc(OC)c1 (configuration not stated),.,.,.,57.1,-,.,23.7,-,-,-
